Assay results: ChEMBL document CHEMBL1121378, “Lipophilic and hydrophilic esters of 4-acetyl-2-(2-hydroxyethyl)-5,6-bis(4-chlorophenyl)-2H-pyridazin-3-one as antihypertensive agents” (1980)

Columns and labels:
Type in all cases: functional
Rattus norvegicus [1] = assay: Antihypertensive activity in spontaneously hypertensive rats was measured as average blood pressure at 12 mg/kg, p.o. after 24 hours of postdose-1; settings: route oral
How it was run: (§1)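 SHR model with two successive doses, designated dose 1 and dose 2. Group-average blood pressure in mmHg was recorded before dosing and at 4 h and 24 h after each dose. The route is oral unless marked intra-arterial or subcutaneous. A table footnote marks doses that gave no significant lowering at 4 or 24 h postdose.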

Rattus norvegicus [2] = assay: Antihypertensive activity in spontaneously hypertensive rats was measured as average blood pressure at 100 mg/kg, p.o. after 4 hours of postdose-2; settings: route oral; how it was run: as §1
Rattus norvegicus [3] = assay: Antihypertensive activity in spontaneously hypertensive rats was measured as average blood pressure at 4 mg/kg, po before predose; how it was run: as §1
Rattus norvegicus [4] = assay: Antihypertensive activity in spontaneously hypertensive rats was measured as average blood pressure at 100 mg/kg, p.o. after 24 hours of postdose-2; settings: route oral; how it was run: as §1
Rattus norvegicus [5] = assay: Antihypertensive activity in spontaneously hypertensive rats was measured as average blood pressure at 4 mg/kg, p.o. after 4 hours of postdose-1; settings: route oral; how it was run: as §1
Rattus norvegicus [6] = assay: Antihypertensive activity in spontaneously hypertensive rats was measured as average blood pressure at 12 mg/kg, p.o. after 4 hours of postdose-1; settings: route oral; how it was run: as §1
Rattus norvegicus [7] = assay: Antihypertensive activity in spontaneously hypertensive rats was measured as average blood pressure at 4 mg/kg, p.o. after 24 hours of postdose-2; settings: route oral; how it was run: as §1
Rattus norvegicus [8] = assay: Antihypertensive activity in spontaneously hypertensive rats was measured as average blood pressure at 100 mg/kg, p.o. after 4 hours of postdose-1; settings: route oral; how it was run: as §1
Rattus norvegicus [9] = assay: Antihypertensive activity in spontaneously hypertensive rats was measured as average blood pressure at 12 mg/kg, p.o. after 24 hours of postdose-2; settings: route oral; how it was run: as §1
Rattus norvegicus [10] = assay: Antihypertensive activity in spontaneously hypertensive rats was measured as average blood pressure at 100 mg/kg, p.o. before predose; settings: route oral; how it was run: as §1
Rattus norvegicus [11] = assay: Antihypertensive activity in spontaneously hypertensive rats was measured as average blood pressure at 4 mg/kg, p.o. after 4 hours of postdose-2; settings: route oral; how it was run: as §1
Rattus norvegicus [12] = assay: Antihypertensive activity in spontaneously hypertensive rats was measured as average blood pressure at 12 mg/kg, p.o. after 4 hours of postdose-2; settings: route oral; how it was run: as §1
Rattus norvegicus [13] = assay: Antihypertensive activity in spontaneously hypertensive rats was measured as average blood pressure at 12 mg/kg, p.o. before predose; settings: route oral; how it was run: as §1
Rattus norvegicus [14] = assay: Antihypertensive activity in spontaneously hypertensive rats was measured as average blood pressure at 4 mg/kg, po after 24 hours of postdose-1; how it was run: as §1
Rattus norvegicus [15] = assay: Antihypertensive activity in spontaneously hypertensive rats was measured as average blood pressure at 100 mg/kg, p.o. after 24 hours of postdose-1; settings: route oral; how it was run: as §1

With `CC(=O)c1c(-c2ccc(Cl)cc2)c(-c2ccc(Cl)cc2)nn(CCOC(=O)CN)c1=O.Cl` the BP (Rattus norvegicus [1]) was 161 mmHg, the BP (Rattus norvegicus [2]) was 124 mmHg and the BP (Rattus norvegicus [3]) was 184 mmHg. It also gave a BP (Rattus norvegicus [4]) of 166 mmHg, a BP (Rattus norvegicus [5]) of 162 mmHg and a BP (Rattus norvegicus [6]) of 164 mmHg. It also gave a BP (Rattus norvegicus [7]) of 175 mmHg, a BP (Rattus norvegicus [8]) of 138 mmHg and a BP (Rattus norvegicus [9]) of 164 mmHg. The BP (Rattus norvegicus [10]) was 178 mmHg, the BP (Rattus norvegicus [11]) was 161 mmHg and the BP (Rattus norvegicus [12]) was 153 mmHg. The BP (Rattus norvegicus [13]) was 199 mmHg, the BP (Rattus norvegicus [14]) was 189 mmHg and the BP (Rattus norvegicus [15]) was 131 mmHg.
